{"data": "Measurements collected from several papers", "ELANE": "Neutrophil elastase (ELANE, Homo sapiens, UniProt P08246)", "Delta-aminolevulinic acid dehydratase C162A/K59N": "Delta-aminolevulinic acid dehydratase (Homo sapiens, UniProt P13716, C162A/K59N)", "BACE1": "Beta-secretase 1 (BACE1, Homo sapiens, UniProt P56817)", "RXFP3": "Relaxin-3 receptor 1 (RXFP3, Homo sapiens, UniProt Q9NSD7)", "BRAF": "Serine/threonine-protein kinase B-raf (BRAF, Homo sapiens, UniProt P15056)", "MTOR": "Serine/threonine-protein kinase mTOR (MTOR, Homo sapiens, UniProt P42345)", "SMARCA2 bromodomain": "SWI/SNF-related matrix-associated actin-dependent regulator of chromatin subfamily A member 2, bromodomain (SMARCA2, Homo sapiens, UniProt P51531)", "ROS1": "Proto-oncogene tyrosine-protein kinase ROS (ROS1, Homo sapiens, UniProt P08922)", "SMUG1": "SMUG1 (Homo sapiens, UniProt Q53HV7)", "AVPR2": "Vasopressin V2 receptor (AVPR2, Homo sapiens, UniProt P30518)", "note": "Protocols differ between the studies behind these lines."}
{"target": "ELANE", "assay": "enzyme activity, inhibitor, fluorescence", "IC50": "0.58 µM", "SMILES": "CCOC(=O)c1nn(C(=O)C2CC2)c2ccccc2c1=O"}
{"target": "Neuromedin-U receptor 2 (Mus musculus, UniProt Q8BZ39)", "assay": "ligand displacement, radioligand", "IC50": "9.12e-05 µM", "SMILES": "CC(C)C[C@H](NC(=O)[C@H](Cc1ccccc1)NC(=O)[C@@H](N)Cc1ccc(O)cc1)C(=O)N[C@@H](Cc1ccccc1)C(=O)N[C@@H](CCCNC(=N)N)C(=O)N1CCC[C@H]1C(=O)N[C@@H](CCCNC(=N)N)C(=O)N[C@@H](CC(N)=O)C(N)=O"}
{"target": "Delta-aminolevulinic acid dehydratase C162A/K59N", "assay": "enzyme activity, inhibitor, absorbance", "conditions": "pH 8, with preincubation", "IC50": "130 µM", "SMILES": "NS(=O)(=O)c1cc2c(cc1C(F)(F)F)NC(Cc1ccccc1)NS2(=O)=O (stereo not shown)"}
{"target": "Sodium channel protein type 8 subunit alpha (Rattus norvegicus, UniProt O88420)", "assay": "ion current, inhibitor, patch clamp", "IC50": "0.18 µM", "SMILES": "CCOC(F)(F)c1nnc2cnc(-c3cnc(OCC(F)(F)F)c(F)c3)cn12"}
{"target": "ELANE", "assay": "enzyme activity, inhibitor, fluorescence", "IC50": "0.97 µM", "SMILES": "Cc1cccc(C(=O)n2nc(Cl)c(=O)c3ccccc32)c1"}
{"target": "Melanocortin receptor 3 (MC3R, Homo sapiens, UniProt P41968)", "assay": "ligand displacement, radioligand", "IC50": "0.42 µM", "SMILES": "CC(=O)N[C@H]1CSSC[C@@H](C(=O)N[C@@H](Cc2c[nH]c3ccccc23)C(N)=O)NC(=O)[C@@H](Cc2ccccc2)NC(=O)[C@H](CCCNC(=N)N)NC1=O"}
{"target": "Serine/threonine-protein kinase B-raf (BRAF, Homo sapiens, UniProt P15056, Q461A/V600E)", "assay": "enzyme activity, inhibitor, ELISA", "IC50": "~0.464 µM", "SMILES": "CCCS(=O)(=O)Nc1ccc(F)c(C(=O)c2c[nH]c3ncc(-c4ccc(CNC(=O)COCC(=O)NCc5ccc(-c6cnc7[nH]cc(C(=O)c8c(F)ccc(NS(=O)(=O)CCC)c8F)c7c6)cc5)cc4)cc23)c1F"}
{"target": "Delta-aminolevulinic acid dehydratase C162A/K59N", "assay": "enzyme activity, inhibitor, absorbance", "conditions": "pH 8, with preincubation", "IC50": "2.1 µM", "SMILES": "NC(=O)N/N=C/c1ccc([N+](=O)[O-])o1"}
{"target": "Ephrin type-B receptor 2 (EPHB2, Homo sapiens, UniProt P29323)", "assay": "enzyme activity, inhibitor, radiometric", "IC50": "0.033 µM", "SMILES": "Cc1ccc(NC(=O)c2ccc(C)c(C(F)(F)F)c2)cc1C#Cc1nn(C2CCC(O)CC2)c2ncnc(N)c12 (stereo not shown)"}
{"target": "Epidermal growth factor receptor (EGFR, Homo sapiens, UniProt P00533, L747S)", "assay": "enzyme activity, inhibitor, TR-FRET", "IC50": "0.00309 µM", "SMILES": "C=CC(=O)Nc1cc(Nc2nccc(-c3cn(C4CC4)c4ccccc34)n2)c(OC)cc1N(C)CCN(C)C"}
{"target": "Bifunctional epoxide hydrolase 2 (Ephx2, Mus musculus, UniProt P34914)", "assay": "enzyme activity, inhibitor", "IC50": "0.0022 µM", "SMILES": "CC(O)C(C)C(=O)N1CCC(NC(=O)Nc2ccc(OC(F)(F)F)c(F)c2)CC1 (stereo not shown)"}
{"target": "BACE1", "assay": "enzyme activity, inhibitor", "IC50": "> 200 µM", "SMILES": "CC(C)=CCCC(C)=CCc1c(O)cc2occ(-c3ccc(O)cc3)c(=O)c2c1O"}
{"target": "Proteasome Macropain subunit MB1 (PSMB5, Homo sapiens, UniProt P28074)", "assay": "enzyme activity, inhibitor, fluorescence", "IC50": "> 10 µM", "SMILES": "CC(C)C[C@H](NC(=O)[C@@H]1COCCCCCCCC(=O)N2CCC[C@H]2C(=O)N1)C(=O)[C@@]1(C)CO1"}
{"target": "Cytoplasmic dynein 2 heavy chain 1 (DYNC2H1, Homo sapiens, UniProt Q8NCM8)", "assay": "ATPase activity, inhibitor", "IC50": "11 µM", "SMILES": "Cc1ccc(COc2ccc3c(c2)NC(=C(C#N)C(=O)c2ccc(Cl)cc2Cl)NC3=O)cc1"}
{"target": "RXFP3", "assay": "cAMP, antagonist, TR-FRET", "IC50": "2.67 µM", "SMILES": "O=C(Nc1ccc(-c2nc(-c3ccc(F)cc3)no2)cc1)C1CC(=O)N(Cc2cccnc2)C1 (stereo not shown)"}
{"target": "BACE1", "assay": "enzyme activity, inhibitor, FRET", "conditions": "pH 5", "IC50": "1100 µM", "SMILES": "NC1=NCC(c2cccc3ccccc23)OC1 (stereo not shown)"}
{"target": "BRAF", "assay": "cell-free assay", "IC50": "> 10 µM", "SMILES": "CC(C)(C)n1nc(-c2ccc3nc(OC4CC4)ccc3c2)c(C(N)=O)c1N"}
{"target": "Mitogen-activated protein kinase 8 (MAPK8, Homo sapiens, UniProt P45983)", "assay": "enzyme activity, inhibitor", "IC50": "> 0.5 µM", "SMILES": "COc1ccc2c(Oc3ccc4c(C(=O)Nc5ccccc5N)cccc4c3)ccnc2c1"}
{"target": "MTOR", "assay": "ligand displacement, TR-FRET", "IC50": "0.0213 µM", "SMILES": "Nc1ncc(-c2nc(N3CCOCC3)nc(N3[C@@H]4CC[C@H]3COC4)n2)c(C(F)F)n1"}
{"target": "Endoplasmin (HSP90B1, Canis lupus familiaris, UniProt P41148)", "assay": "ligand displacement, FP", "IC50": "> 50 µM", "SMILES": "CCCc1cc2cc(-n3nc(C)c4c3CC(C)(C)CC4=O)cc(N[C@H]3CC[C@H](O)CC3)c2c(=O)[nH]1"}
{"target": "Epidermal growth factor receptor (EGFR, Homo sapiens, UniProt P00533, C797S/L858R/T790M)", "assay": "enzyme activity, inhibitor, ELISA", "IC50": "> 1 µM", "SMILES": "C=C(Cl)C(=O)Nc1cc(Nc2nc(Nc3cnn(C)c3)c3sccc3n2)c(OC)cc1N1CCN(C)CC1"}
{"target": "Hydroxycarboxylic acid receptor 2 (HCAR2, Homo sapiens, UniProt Q8TDS4)", "assay": "ligand displacement, radioligand", "conditions": "cell membranes", "IC50": "~900 µM", "SMILES": "O=C1N[C@H](C(=O)O)CS1"}
{"target": "RXFP3", "assay": "cAMP, antagonist, TR-FRET", "IC50": "> 10 µM", "SMILES": "Cc1ccccc1-c1noc(-c2ccc(NC(=O)C3CC(=O)N(Cc4cccnc4)C3)cc2)n1 (stereo not shown)"}
{"target": "Kir3.1/Kir3.2 (Homo sapiens, UniProt P48051+P48549)", "assay": "ion flux, inhibitor", "IC50": "2.5 µM", "SMILES": "CC(C)c1cc(NC(=O)Nc2ccc(F)c(F)c2)n(-c2ccccc2)n1"}
{"target": "MTOR", "assay": "ligand displacement, TR-FRET", "IC50": "0.0324 µM", "SMILES": "C[C@@H]1COCCN1c1nc(-c2cnc(N)nc2C(F)F)nc(N2CCOCC2)n1"}
{"target": "BACE1", "assay": "enzyme activity, inhibitor", "IC50": "> 90 µM", "SMILES": "CC(C)(O)C1Cc2c(cc3occ(-c4ccc(O)cc4)c(=O)c3c2O)O1 (stereo not shown)"}
{"target": "Delta-aminolevulinic acid dehydratase C162A/K59N", "assay": "enzyme activity, inhibitor, absorbance", "conditions": "pH 8, with preincubation", "IC50": "2.1 µM", "SMILES": "Cc1c(Cl)cccc1Nc1ccccc1C(=O)O"}
{"target": "SMARCA2 bromodomain", "assay": "ligand displacement, TR-FRET", "IC50": "0.67 µM", "SMILES": "Cc1ncsc1-c1ccc(CNC(=O)[C@@H]2C[C@H](O)CN2C(=O)[C@@H](NC(=O)C2(F)CC2)C(C)(C)C)c(OCCOc2ccc(CN3CCN(c4cc(-c5ccccc5O)nnc4N)CC3)cc2)c1"}
{"target": "DNA polymerase iota (Homo sapiens, UniProt Q9UNA4)", "assay": "enzyme activity, inhibitor", "IC50": "0.099 µM", "SMILES": "O=C(O)C1=CC(=C(c2ccc(O)c(C(=O)O)c2)c2ccc(O)c(C(=O)O)c2)C=CC1=O"}
{"target": "ROS1", "assay": "phosphorylation in cells, inhibitor, western blot", "IC50": "0.17 µM", "SMILES": "Cc1ccc(C(=O)Nc2ccc(Oc3cc4cnn(C)c4cc3-c3cn[nH]c3)c(F)c2)c(=O)n1-c1ccc(F)cc1"}
{"target": "ROS1", "assay": "enzyme activity, inhibitor", "IC50": "2.25 µM", "SMILES": "CN1CCN(c2ccc(Nc3ncc4cc(C#N)c(=O)n(C5CCCC5)c4n3)cc2)CC1"}
{"target": "SMUG1", "assay": "enzyme activity, inhibitor", "IC50": "> 100 µM", "SMILES": "COc1cc(NC(=O)N2CCC(n3c(=O)[nH]c4c(Br)cccc43)CC2)ccc1Cl"}
{"target": "Delta-aminolevulinic acid dehydratase C162A/K59N", "assay": "enzyme activity, inhibitor, absorbance", "conditions": "pH 8, with preincubation", "IC50": "2.5 µM", "SMILES": "O=C(O)c1ccccc1Nc1cccc(C(F)(F)F)c1"}
{"target": "ELANE", "assay": "enzyme activity, inhibitor, fluorescence", "IC50": "0.21 µM", "SMILES": "CCOC(=O)c1nn(C(=O)c2cccc(C)c2)c2ccccc2c1=O"}
{"target": "RXFP3", "assay": "cAMP, antagonist, TR-FRET", "IC50": "2.17 µM", "SMILES": "O=C(Nc1ccc(-c2nc(-c3ccc(C(F)(F)F)cc3)no2)cc1)C1CC(=O)N(Cc2cccnc2)C1 (stereo not shown)"}
{"target": "Epidermal growth factor receptor (EGFR, Homo sapiens, UniProt P00533, L858R/T790M)", "assay": "enzyme activity, inhibitor", "IC50": "0.0086 µM", "SMILES": "O=C(N/N=C/CN1CCCCC1)Nc1cc2c(Nc3ccc(F)c(Cl)c3)ncnc2cc1O[C@H]1CCOC1"}
{"target": "SMARCA2 bromodomain", "assay": "ligand displacement, TR-FRET", "IC50": "1.3 µM", "SMILES": "Cc1ncsc1-c1ccc(CNC(=O)[C@@H]2C[C@H](O)CN2C(=O)[C@@H](NC(=O)C2(F)CC2)C(C)(C)C)c(OCCc2ccc(CN3CCN(c4cc(-c5ccccc5O)nnc4N)CC3)cc2)c1"}
{"target": "AVPR2", "assay": "ligand displacement, radioligand", "conditions": "cell membranes", "IC50": "9.6 µM", "SMILES": "NCCCC[C@H](NC(=O)[C@@H]1CCCN1C(=O)[C@@H]1CSSC[C@H](NC(=O)CNC(=O)CNC(=O)CN)C(=O)N[C@@H](Cc2ccc(O)cc2)C(=O)N[C@@H](Cc2ccccc2)C(=O)N[C@@H](CCC(N)=O)C(=O)N[C@@H](CC(N)=O)C(=O)N1)C(=O)NCC(N)=O"}
{"target": "BACE1", "assay": "enzyme activity, inhibitor", "IC50": "91 µM", "SMILES": "COc1ccc2c(c1)OC1Oc3cc(O)c(CC=C(C)C)c(O)c3C(=O)C21O (stereo not shown)"}
{"target": "Type-1 angiotensin II receptor (AGTR1, Homo sapiens, UniProt P30556)", "assay": "ligand displacement", "IC50": "> 10 µM", "SMILES": "COc1ccc2c(c1OCc1ccc(OC(F)(F)F)cc1)C[C@@H](C(=O)O)N(c1nc3ccc(F)cc3o1)C2"}
{"target": "ELANE", "assay": "enzyme activity, inhibitor, fluorescence", "IC50": "0.59 µM", "SMILES": "Cc1cccc(C(=O)Oc2cnnc3ccc([N+](=O)[O-])cc23)c1"}
{"target": "BRAF", "assay": "cell-free assay, inhibitor", "IC50": "0.832 µM", "SMILES": "Nc1cccc(-c2cc3c(Oc4cccc(O)c4)ncnc3[nH]2)c1"}
{"target": "RXFP3", "assay": "cAMP, antagonist, TR-FRET", "IC50": "4.04 µM", "SMILES": "Cc1cccc(-c2noc(-c3ccc(NC(=O)C4CC(=O)N(Cc5cccnc5)C4)cc3)n2)c1 (stereo not shown)"}
{"target": "Transient receptor potential cation channel subfamily V member 4 (TRPV4, Homo sapiens, UniProt Q9HBA0)", "assay": "ion current, inhibitor", "IC50": "> 10 µM", "SMILES": "O=C(Nc1ccn(Cc2ccc(O)cc2C(F)(F)F)n1)c1c(F)cccc1F"}
{"target": "SMUG1", "assay": "enzyme activity, inhibitor", "IC50": "> 100 µM", "SMILES": "O=C(Nc1ccc(Cl)cc1)N1CCC(n2c(=O)[nH]c3c(Br)cccc32)CC1"}
{"target": "AVPR2", "assay": "calcium signal, antagonist", "IC50": "31.1 µM", "SMILES": "CCC(C)n1ncn(-c2ccc(N3CCN(c4ccc(OCC5COC(Cn6cncn6)(c6ccc(Cl)cc6Cl)O5)cc4)CC3)cc2)c1=O (stereo not shown)"}
